Experimental data reported in article PMC8481180 (Clinical Drug Investigation, 2021).
Entries after “also recorded” stand apart in the source; their conditions may differ. Where two headings read alike, the source gives them in different places.

Tests used:
[1] = format: in vivo, human; conditions: for Tmax: median (range)
Procedure, shortened: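 Oral suspension given fasted (10 h overnight), 6 subjects per dose. Blood (2 mL, K₂-EDTA) was taken pre-dose and 0.5–48 h after the first and Day-10 doses. Day-10 urine was collected pre-dose and over 0–3, 3–6, 6–12 and 12–24 h. Analysis used validated methods and non-compartmental methods with actual sampling times. AUC was by log-linear trapezoidal rule.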

[2] = Pharmacokinetics in healthy non-Japanese subjects; format: in vivo, human; conditions: for AUCτ, non-Japanese geometric mean, body weight normalized to 70 kg: Day 10
[3] = Comparison of pharmacokinetics, Japanese versus non-Japanese subjects; format: in vivo, human; conditions: Day 10
Procedure, shortened: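 Day-10 Japanese multiple-dose pharmacokinetic parameters were compared with a prior Phase I non-Japanese study (MAD part). Parameters were log-transformed to give geometric mean ratios with 90% confidence intervals. Cmax and AUCτ were also normalised to 70 kg body weight. Six subjects per cohort.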

LTE4 in urine = test: Creatine-normalized urine LTE4 quantification; format: in vivo, human
Procedure, shortened: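 Urinary LTE₄ was normalised to creatinine. On Days 1 and 10, samples were a pre-dose spot, pooled 0–3, 3–6, 6–9 and 9–12 h collections, and spots at 24 and 36 h. Only pre-dose spots were taken on Days 3–9. Inhibition was related to plasma exposure after oral doses of 60–600 mg.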

[4] = Clinical safety and tolerability in healthy Japanese subjects; format: in vivo, human
Procedure, shortened: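 Randomised, placebo-controlled: four cohorts of 8 (6 active, 2 placebo) received an oral amorphous suspension once on Day 1, then once daily on Days 3–10, fasted. Assessments were adverse events, vital signs, ECG, telemetry and routine clinical laboratory tests. They were taken before and at scheduled times after dosing and at follow-up 7–10 days after the final dose.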

[5] = cited from earlier work
[6] = SMAD study, fasting and fed healthy volunteers; cited from earlier work
[7] = Japanese, 60 mg OD, Day 1, geometric mean (CV%)
[8] = Japanese, 60 mg OD, Day 10, geometric mean (CV%)
[9] = Japanese, 180 mg OD, Day 1, geometric mean (CV%)
[10] = Japanese, 180 mg OD, Day 10, geometric mean (CV%)
[11] = Japanese, 360 mg OD, Day 1, geometric mean (CV%)
[12] = Japanese, 360 mg OD, Day 10, geometric mean (CV%)
[13] = Japanese, 600 mg OD, Day 1, geometric mean (CV%)
[14] = Japanese, 600 mg OD, Day 10, geometric mean (CV%)

Cc1cc(-c2ccc(C(=O)[C@@H]3CCCC[C@H]3C(=O)Nc3cnn4c3C(=O)NCC4)cc2)n[nH]1 [AZD5718]
AUCτ, Japanese geometric mean, body weight normalized to 70 kg ([1]; 60 mg, Day 10): 1056.0 nmol·h/L | AUCτ, Japanese geometric mean, body weight normalized to 70 kg ([1]; 180 mg, Day 10): 5896.7 nmol·h/L | AUCτ, Japanese geometric mean, body weight normalized to 70 kg ([1]; 360 mg, Day 10): 14,981.4 nmol∙h/L | AUCτ, Japanese geometric mean, body weight normalized to 70 kg ([1]; 600 mg, Day 10): 25,893.0 nmol∙h/L | Cmax ([1]; Japanese, 60 mg OD oral suspension, Day 1, geometric mean (CV%), n = 6): 140 nM | AUCτ [1, 7]: 862.9 (35.8) nmol∙h/L | CL/F [1, 7]: 142.1 (33.5) L/h | t½ [1, 7]: 10.1 (44.0) h | Tmax ([1]; Japanese, 60 mg OD, Day 1): 1.0 (1.0, 3.0) h | AUCτ [1, 8]: 1140.5 (25.5) nmol∙h/L | CL/F [1, 8]: 117.8 (25.5) L/h | CLR [1, 8]: 0.8 (22.5) L/h | Cmax [1, 8]: 159 nM | t½ [1, 8]: 12.8 (47.0) h | Tmax ([1]; Japanese, 60 mg OD, Day 10): 2.0 (1.0, 3.0) h | AUCτ [1, 9]: 4739.4 (33.3) nmol∙h/L | CL/F [1, 9]: 82.2 (35.8) L/h | Cmax [1, 9]: 1280 nM | t½ [1, 9]: 8.5 (47.9) h | Tmax ([1]; Japanese, 180 mg OD, Day 1): 1.0 (0.5, 2.0) h | AUCτ [1, 10]: 6724.5 (32.0) nmol∙h/L | CL/F [1, 10]: 60.0 (32.0) L/h | CLR [1, 10]: 0.8 (38.4) L/h | Cmax [1, 10]: 1570 nM | t½ [1, 10]: 8.6 (23.6) h | Tmax ([1]; Japanese, 180 mg OD, Day 10): 1.5 (1.0, 2.0) h | AUCτ [1, 11]: 8971.1 (47.6) nmol∙h/L | CL/F [1, 11]: 84.3 (51.7) L/h | Cmax [1, 11]: 2200 nM | t½ [1, 11]: 15.0 (100.5) h | Tmax ([1]; Japanese, 360 mg OD, Day 1): 1.0 (1.0, 2.1) h | AUCτ [1, 12]: 15,847.3 (47.8) nmol∙h/L | CL/F [1, 12]: 50.9 (47.8) L/h | CLR [1, 12]: 0.9 (21.0) L/h | Cmax [1, 12]: 3460 nM | t½ [1, 12]: 10.5 (29.1) h | Tmax ([1]; Japanese, 360 mg OD, Day 10): 2.0 (1.0, 3.0) h | AUCτ [1, 13]: 17,592.6 (39.9) nmol∙h/L | CL/F [1, 13]: 74.1 (40.0) L/h | Cmax [1, 13]: 5180 nM | t½ [1, 13]: 7.4 (25.5) h | Tmax ([1]; Japanese, 600 mg OD, Day 1): 1.0 (1.0, 2.0) h | AUCτ [1, 14]: 27,349.3 (48.8) nmol∙h/L | CL/F [1, 14]: 49.1 (48.8) L/h | CLR [1, 14]: 0.8 (16.8) L/h | Cmax [1, 14]: 6150 nM | t½ [1, 14]: 8.5 (35.1) h | Tmax ([1]; Japanese, 600 mg OD, Day 10): 1.0 (1.0, 2.0) h | Tmax (median) across doses ([1]; Japanese, 60–600 mg oral, fasted): 1 to 2 h | accumulation in AUCτ ([1]; Japanese, Day 10 versus Day 1, all doses): 32–77% | time to steady-state plasma concentrations ([1]; Japanese, once-daily dosing): 3 to 4 days | Cmax ([1]; read-out: Cmax, Japanese geometric mean, body weight normalized to 70 kg, 60 mg, Day 10): 147 nM | Cmax ([1]; read-out: Cmax, Japanese geometric mean, body weight normalized to 70 kg, 180 mg, Day 10): 1370 nM | Cmax ([1]; read-out: Cmax, Japanese geometric mean, body weight normalized to 70 kg, 360 mg, Day 10): 3270 nM | Cmax ([1]; read-out: Cmax, Japanese geometric mean, body weight normalized to 70 kg, 600 mg, Day 10): 5820 nM | AUCτ, non-Japanese geometric mean, body weight normalized to 70 kg ([2]; 60 mg): 1464.7 nmol·h/L | AUCτ, non-Japanese geometric mean, body weight normalized to 70 kg ([2]; 180 mg): 5837.1 nmol·h/L | AUCτ, non-Japanese geometric mean, body weight normalized to 70 kg ([2]; 360 mg): 14,647.6 nmol∙h/L | AUCτ, non-Japanese geometric mean, body weight normalized to 70 kg ([2]; 600 mg): 24,956.5 nmol∙h/L | Cmax ([2]; read-out: Cmax, non-Japanese geometric mean, body weight normalized to 70 kg, 60 mg, Day 10): 232 nM | Cmax ([2]; read-out: Cmax, non-Japanese geometric mean, body weight normalized to 70 kg, 180 mg, Day 10): 1420 nM | Cmax ([2]; read-out: Cmax, non-Japanese geometric mean, body weight normalized to 70 kg, 360 mg, Day 10): 3680 nM | Cmax ([2]; read-out: Cmax, non-Japanese geometric mean, body weight normalized to 70 kg, 600 mg, Day 10): 6130 nM | AUCτ GMR Japanese versus non-Japanese, % (90% CI) ([3]; 60 mg): 82 (63–108) % | AUCτ GMR Japanese versus non-Japanese, % (90% CI), body weight normalized to 70 kg ([3]; 60 mg): 72 (55–95) % | Cmax GMR Japanese versus non-Japanese, % (90% CI) ([3]; 60 mg): 72 (54–97) % | Cmax GMR Japanese versus non-Japanese, % (90% CI), body weight normalized to 70 kg ([3]; 60 mg): 63 (48–84) % | AUCτ GMR Japanese versus non-Japanese, % (90% CI) ([3]; 180 mg): 131 (88–196) % | AUCτ GMR Japanese versus non-Japanese, % (90% CI), body weight normalized to 70 kg ([3]; 180 mg): 101 (71–144) % | Cmax GMR Japanese versus non-Japanese, % (90% CI) ([3]; 180 mg): 126 (82–195) % | Cmax GMR Japanese versus non-Japanese, % (90% CI), body weight normalized to 70 kg ([3]; 180 mg): 97 (65–145) % | AUCτ GMR Japanese versus non-Japanese, % (90% CI) ([3]; 360 mg): 124 (83–186) % | AUCτ GMR Japanese versus non-Japanese, % (90% CI), body weight normalized to 70 kg ([3]; 360 mg): 102 (70–149) % | Cmax GMR Japanese versus non-Japanese, % (90% CI) ([3]; 360 mg): 108 (72–162) % | Cmax GMR Japanese versus non-Japanese, % (90% CI), body weight normalized to 70 kg ([3]; 360 mg): 89 (60–131) % | AUCτ GMR Japanese versus non-Japanese, % (90% CI) ([3]; 600 mg): 118 (73–190) % | AUCτ GMR Japanese versus non-Japanese, % (90% CI), body weight normalized to 70 kg ([3]; 600 mg): 104 (69–156) % | Cmax GMR Japanese versus non-Japanese, % (90% CI) ([3]; 600 mg): 108 (66–178) % | Cmax GMR Japanese versus non-Japanese, % (90% CI), body weight normalized to 70 kg ([3]; 600 mg): 95 (64–142) % | time at which level of full LTE4 inhibition achieved (LTE4 in urine; Japanese, after the first dose, all doses): 8 h | sustained reduction in LTE4 in urine (LTE4 in urine; Japanese, all doses): above 80% | inhibition of LTE4 in urine after the first dose (LTE4 in urine; Japanese, all doses (60–600 mg)): > 80% | time of maximum reduction in LTE4 in urine post-dose (LTE4 in urine; after first dose, both Japanese and non-Japanese subjects): ≤ 12 h | urinary LTE4 inhibition versus AZD5718 exposure (LTE4 in urine; single and multiple doses, at plasma concentrations in the lower nM range): > 80% | serious adverse events ([4]; Japanese, 60, 180, 360, 600 mg): No serious AEs | vital signs, ECG, telemetry, laboratory results ([4]; Japanese, all doses): no clinically significant trends | tolerability ([4]; Japanese, single and multiple oral doses 60, 180, 360, 600 mg): No clinically relevant safety and tolerability findings; also recorded: safe, well tolerated | time to steady-state levels ([5]; SMAD study, once-daily dosing): 2 to 3 days | terminal half-life ([5]; SMAD study): 10 h | AUCτ, non-Japanese geometric mean ([5]; non-Japanese, 60 mg multiple dosing, Day 10): 1386.3 nmol·h/L | AUCτ, non-Japanese geometric mean ([5]; non-Japanese, 180 mg multiple dosing, Day 10): 5128.4 nmol·h/L | AUCτ, non-Japanese geometric mean ([5]; non-Japanese, 360 mg multiple dosing, Day 10): 12,764.7 nmol∙h/L | AUCτ, non-Japanese geometric mean ([5]; non-Japanese, 600 mg multiple dosing, Day 10): 23,175.0 nmol∙h/L | Cmax ([5]; read-out: Cmax, non-Japanese geometric mean, non-Japanese, 60 mg multiple dosing, Day 10): 220 nM | tolerability [6]: well tolerated
